IDE act: activators of human insulin-degrading enzyme in cells; HEK cells, FAbeta-B cleavage, fluorescence polarization; 0% vehicle, 100% cell-free pure enzyme wells; AID 493087; 340,000 tested, 0.073% active; P14735; activation, % at 5.96 µM;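 active means activation above the mean of all tested compounds plus 3 SD, set per screening campaign, cut at about 17% in these data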
ARFGAP1 inh: rat ARFGAP1 inhibition | Arfgap1-stimulated ARF1 GTP hydrolysis, GDP FP detection | inhibition, % at 16.5 µM | 360,000 tested, 0.26% active;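 active means inhibition above a per-plate limit, mean inhibition of low control wells plus 3 SD, cut at about 25% in these data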;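 further: 0% = DMSO wells with enzyme and 100% = wells lacking Arfgap1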
Target sequence (Q62848 1-136 limits assumed): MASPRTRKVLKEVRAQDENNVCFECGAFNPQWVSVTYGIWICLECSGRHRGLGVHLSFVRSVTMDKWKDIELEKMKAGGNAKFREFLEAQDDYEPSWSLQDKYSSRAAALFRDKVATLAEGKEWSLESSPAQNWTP
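System: truncated rat Arfgap1 GAP domain / Medium: HEPES-based buffer, pH 7.5 / Also added: N-terminally truncated human ARF1-GTP substrate / Incubation: enzyme reaction 120 min at 25 °C after 20 min preincubation / Measured by: FP of antibody-bound GDP Alexa 633 tracer, ex 620/em 688 nm / Replicates: singlicate, each compound tested once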
ASAP1 inh: blocks human ASAP1-stimulated Arf1 GTP hydrolysis; Q9ULH1; inhibition, % at 16.5 µM; GDP FP detection; AID 624377; 360,000 tested, 0.19% active; in the data active means inhibition above about 25%;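 further: 0% = vehicle with enzyme and substrate and 100% = no enzyme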
Target sequence (Q9ULH1 325-724 limits assumed): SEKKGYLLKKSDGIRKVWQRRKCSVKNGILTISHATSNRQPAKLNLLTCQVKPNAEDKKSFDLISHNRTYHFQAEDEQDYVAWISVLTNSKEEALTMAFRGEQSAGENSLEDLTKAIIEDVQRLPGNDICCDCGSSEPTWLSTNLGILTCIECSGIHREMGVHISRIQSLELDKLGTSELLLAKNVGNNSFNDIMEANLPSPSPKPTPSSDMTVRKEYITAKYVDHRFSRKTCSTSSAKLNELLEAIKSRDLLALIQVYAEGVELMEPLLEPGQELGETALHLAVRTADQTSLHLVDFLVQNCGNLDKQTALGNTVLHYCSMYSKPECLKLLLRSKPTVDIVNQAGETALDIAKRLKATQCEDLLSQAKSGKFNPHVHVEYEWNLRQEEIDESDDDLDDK
IDE inh: inhibits human insulin-degrading enzyme in HEK cells | P14735 | FAbetaB cleavage, fluorescence polarization | inhibition, % at 5.59 µM | 320,000 tested, 0.41% active;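 active means percent inhibition above the average of all tested compounds plus 3 SD, set per screening campaign, cut at about 16% in these data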;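 further: IDE supplied by intact live HEK cells; FP after avidin binding of uncleaved biotin substrate so inhibition keeps polarization high; 0% = DMSO wells and 100% = 60 µM reference IDE inhibitor Ii1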
PREPL inh: inhibits the human prolyl oligopeptidase-like enzyme; inhibition, % at 5.96 µM; recombinant PREPL, fluorescence polarization activity-based probe; 320,000 tested, 0.68% active; AID 2751; in the data active means inhibition above about 43%;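 further: 0% = enzyme with DMSO and 100% = wells lacking enzyme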
Active calls of the source: *. An excerpt weighted towards active compounds, which were near 1.2% of everything screened.

Screening C[C@H](CO)N1C[C@H](C)[C@H](CN(C)C)Oc2ccc(NS(=O)(=O)c3ccc(F)cc3)cc2CC1=O returned IDE act 4.0, ARFGAP1 inh 2.4, ASAP1 inh 3.8, IDE inh -0.2 and PREPL inh 10.9.
For Oc1c(Cl)cc(Cl)cc1Sc1cc(Cl)cc(Cl)c1O the results were IDE inh -0.8 and PREPL inh 48.0*.
Screening O=C(NCCC(F)(F)F)C1Cc2c(-c3ccc(Cl)cc3)ccnc2O1 (configuration not stated) returned ARFGAP1 inh -14.3 and ASAP1 inh -4.0.
Screening COc1ccc(NCC(O)COc2ccc(C(C)(C)C)cc2)cc1 (configuration not stated) returned IDE act 21.6*, ARFGAP1 inh 8.0, ASAP1 inh 5.3, IDE inh -1.5 and PREPL inh 15.5.
Screening CCCc1nc2ccccc2c(C(=O)OCC(=O)Nc2cccc(S(=O)(=O)N3CCOCC3)c2)c1CC returned IDE act 3.4, ARFGAP1 inh 28.1*, ASAP1 inh 4.8, IDE inh 7.9 and PREPL inh -4.1.
`Cc1ccc2nc(-c3ccc(NC(=O)CN4CCN(C(=O)c5ccco5)CC4)cc3)sc2c1` gave IDE act -7.8, ARFGAP1 inh 1.3, ASAP1 inh 0.8, IDE inh 17.6* and PREPL inh 14.5.
`CC1(C)C(/C=C/C=C/C=C/C=C2\N(CCCCS(=O)(=O)O)c3ccc4ccccc4c3C2(C)C)=[N+](CCCCS(=O)(=O)[O-])c2ccc3ccccc3c21` gave IDE act -8.8, IDE inh 20.7* and PREPL inh -27.4.
`COC(=O)c1cc(Sc2c(Cl)cccc2Cl)ccn1` gave IDE act -21.8, ARFGAP1 inh 5.1, ASAP1 inh 4.6, IDE inh 8.4 and PREPL inh -2.0.
COc1cc(/C=C/C(=O)O)cc(Br)c1O was read as IDE act 6.7, ARFGAP1 inh 4.5, ASAP1 inh 1.0, IDE inh 1.2 and PREPL inh -7.1.
N#C/C(=C/c1ccc(-c2cc(C(=O)O)cc(C(=O)O)c2)o1)c1nc2ccccc2s1 was read as IDE inh 26.7* and PREPL inh -0.4.
Screening CC(=O)c1ccc(O[C@@H]2O[C@H](CO)[C@@H](O)[C@H](O)[C@H]2O)cc1 returned IDE inh 5.8 and PREPL inh 6.1.
`COc1ccc(CNc2ncnc3c2[nH]c2cc(OC)c(OC)cc23)cc1` gave IDE act 0.6, ARFGAP1 inh 0.1, ASAP1 inh -3.6, IDE inh 2.5 and PREPL inh 41.1.
Screening O=C(O)c1cccc(-n2c(/C=C/c3ccccc3)nc3ccccc3c2=O)c1 returned IDE act 2.0, ARFGAP1 inh 5.7, ASAP1 inh -3.6, IDE inh 5.0 and PREPL inh 9.2.
Screening COC1=C(Br)C(=O)c2ncccc2C1=O returned IDE act 0.3, ARFGAP1 inh 21.8 and ASAP1 inh 47.4*.
C#CCOCCOCCOCCNc1nc(N2CCN(C(=O)CCCCCCCCCCNC(=O)[C@H](CO)n3cc(CCCSC)nn3)CC2)nc(N2CCN(C(=O)CCCCCCCCCCNC(=O)[C@H](CCCN=C(N)N)n3cc(C[C@@H](C)CC)nn3)CC2)n1 was read as IDE act 54.8*, IDE inh -2.4 and PREPL inh 20.9.
`CCOC(=O)N1CCN(C2=C(NS(=O)(=O)c3ccccc3)C(=O)c3ccccc3C2=O)CC1` gave IDE act 0.7, ARFGAP1 inh 32.7*, ASAP1 inh 28.6*, IDE inh -2.2 and PREPL inh 7.6.
CNC[C@@H]1Oc2ccc(NS(=O)(=O)c3ccc(OC)cc3)cc2CC(=O)N([C@H](C)CO)C[C@@H]1C was read as IDE act 22.4*, IDE inh 1.9 and PREPL inh 10.8.
For CCOC(=O)C1=C(COC(=O)COc2ccc(C#N)cc2)NC(=O)NC1C (configuration not stated) the results were IDE act 4.0, ARFGAP1 inh 1.0, ASAP1 inh 16.6, IDE inh -2.6 and PREPL inh 6.2.
`COc1cccc2cc(-c3ccnc(=S)[nH]3)oc12` gave IDE inh 39.3* and PREPL inh 4.3.
For CSc1nc2c(=O)[nH]cnc2s1 the results were ARFGAP1 inh 8.9 and ASAP1 inh 0.1.
`CCOC(=O)N1CCN(CCC(=O)Nc2ccc(F)c(F)c2)CC1` gave IDE act -1.5, ARFGAP1 inh -14.1, ASAP1 inh -0.4, IDE inh -0.9 and PREPL inh 2.6.
For COCCNC(=S)N1CCN(c2nc(-c3ccc(F)cc3)cs2)CC1 the results were IDE act -8.5, ARFGAP1 inh 0.8, ASAP1 inh -4.5, IDE inh 13.8 and PREPL inh 19.7.
COc1ccc(C2CC(C(F)(F)F)n3nc(C(=O)O)c(Cl)c3N2)cc1OC (configuration not stated) was read as IDE act 18.2*, ARFGAP1 inh -9.9, ASAP1 inh -6.3, IDE inh -2.3 and PREPL inh 3.6.
For CCOC(=O)C1=C(c2ccccc2)N=c2sc(=Cc3cc(OC)c(OC)c(OC)c3)c(=O)n2C1c1cccs1 (configuration not stated) the results were ARFGAP1 inh 2.5 and ASAP1 inh -4.0.
COC(=O)C1=C(C)N(Cc2ccccc2)C(=NCc2cccc(Cl)c2)N[C@H]1c1cccc(F)c1 was read as IDE act 17.8*, IDE inh 2.8 and PREPL inh -60.8.
CN(CC(=O)Nc1ccccc1Cl)CC(=O)Nc1cccc2ccccc12 was read as IDE act 2.3, ARFGAP1 inh -3.2, ASAP1 inh -5.3, IDE inh 1.4 and PREPL inh 2.3.
For Cc1cc(-c2cc(NC(=O)Cc3c(C)[nH]c4ccccc34)ccc2Nc2cccnc2)ccc1F the results were ARFGAP1 inh 17.4 and ASAP1 inh 19.4.
For COc1ccc(CN2c3ccccc3C(=O)CS2(=O)=O)cc1OC the results were ARFGAP1 inh 3.4 and ASAP1 inh -1.4.
Screening COc1ccc(S(=O)(=O)N(C(C)=O)c2ccc3oc(=O)sc3c2)cc1 returned IDE act -18.6, ARFGAP1 inh -4.3, ASAP1 inh -3.7, IDE inh 24.9* and PREPL inh -0.8.
`COC(=O)[C@]12C[C@H](CC(=O)NCC3CCCCC3)C(=O)N(Cc3ccccc3)C1=C[C@H](C1CCCC1)O[C@@H]2C` gave ARFGAP1 inh 15.0 and ASAP1 inh 8.0.
`COc1ccc(Cl)cc1NC(=O)C(C)OC(=O)Cn1cc(C(F)(F)F)ccc1=O` (configuration not stated) gave IDE act 2.6, ARFGAP1 inh -11.1, ASAP1 inh -2.1, IDE inh 0.5 and PREPL inh 2.2.
Screening Cc1ccc2nc(SCC(=O)NCc3ccc(F)cc3)nc(=O)n2c1 returned IDE act 3.1, ARFGAP1 inh -2.1, ASAP1 inh -13.7, IDE inh 0.2 and PREPL inh -0.3.
`NC(=O)Cn1cc(/C=N\NS(=O)(=O)c2ccc(Cl)cc2)c2ccccc21` gave IDE act 24.3*, ARFGAP1 inh 8.0, ASAP1 inh 8.1, IDE inh -8.8 and PREPL inh 6.4.

Screening data as filed in PubChem BioAssay.
